ChEMBL document CHEMBL3525897, “Metabolism and quantification of [(18)F]DPA-714, a new TSPO positron emission tomography radioligand” (Drug Metab Dispos, 2013)

What was measured:
[1] = Retention time of the compound by LC-MS analysis; format: physicochemical
How it was run: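 Separation of DPA-714 and its metabolites by LC-MS on reverse-phase Atlantis C18 column (2.1x150 mm) with electrospray ionization.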

Liver microsome = experiment: Drug level in Sprague-Dawley rat liver microsomes treated with DPA-714 after 15 to 60 mins by LC-MS/MS analysis

Retention_time [1] [min] | Drug metabolism (Liver microsome) | SMILES
16.43 | metabolite_detected | CCN(CC)C(=O)Cc1c(-c2ccc(OCCF)cc2)nn2c(C)c(O)c(C)nc12
16.1 | metabolite_detected | CCNC(=O)Cc1c(-c2ccc(OCCF)cc2)nn2c(C)cc(C)nc12
13.88 | metabolite_detected | CCNC(=O)Cc1c(-c2ccc(OCCF)cc2)nn2c(C)cc(CO)nc12
15.85 | metabolite_detected | CCN(CC)C(=O)Cc1c(-c2ccc(OCCF)cc2)nn2c(CO)cc(C)nc12
15.05 | metabolite_detected | CCN(CC)C(=O)Cc1c(-c2ccc(O)cc2)nn2c(C)cc(C)nc12
